Legend:
[1] = target: T1, Adenosine receptor A1 (Homo sapiens, UniProt P30542); assay: Displacement of [3H]CCPA from recombinant human adenosine A1 receptor expressed in CHO cells; type: cell-based
T1 sequence (P30542 whole entry): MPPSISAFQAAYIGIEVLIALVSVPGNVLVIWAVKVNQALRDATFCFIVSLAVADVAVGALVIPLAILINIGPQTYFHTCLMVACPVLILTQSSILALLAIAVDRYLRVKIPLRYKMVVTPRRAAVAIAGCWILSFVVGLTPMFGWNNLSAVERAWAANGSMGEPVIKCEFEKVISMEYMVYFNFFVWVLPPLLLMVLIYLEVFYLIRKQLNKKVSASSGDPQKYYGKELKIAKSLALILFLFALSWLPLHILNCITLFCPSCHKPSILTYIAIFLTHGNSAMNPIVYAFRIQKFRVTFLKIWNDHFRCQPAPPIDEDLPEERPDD

[2] = target: T2, Adenosine receptor A2b (Homo sapiens, UniProt P29275); assay: Displacement of [3H]PSB603 from recombinant human adenosine A2b receptor expressed in HEK293 cells; type: cell-based
T2 sequence (P29275 whole entry): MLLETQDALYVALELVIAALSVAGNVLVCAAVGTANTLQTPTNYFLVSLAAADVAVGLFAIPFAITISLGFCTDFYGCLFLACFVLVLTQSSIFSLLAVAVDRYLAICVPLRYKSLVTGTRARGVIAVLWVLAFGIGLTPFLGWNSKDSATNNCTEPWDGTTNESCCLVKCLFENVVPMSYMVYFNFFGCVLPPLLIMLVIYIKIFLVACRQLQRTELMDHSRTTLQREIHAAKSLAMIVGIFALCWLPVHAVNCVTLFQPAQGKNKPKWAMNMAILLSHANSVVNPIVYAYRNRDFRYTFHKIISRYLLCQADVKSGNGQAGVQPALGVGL

[3] = target: T3, Adenosine receptor A2b (Homo sapiens) (UniProt P29275); assay: Displacement of [3H]PSB603 from recombinant human adenosine A2b receptor expressed in HEK293 cells at 1 uM relative to control; type: cell-based
T3 sequence (whole entry): T2 sequence (P29275 whole entry)
Outline: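 Purchased membranes of HEK cells expressing human A2A ([3H]MSX-2) or human A2B ([3H]PSB-603). A single high compound concentration is screened first; for potent compounds, full inhibition curves spanning 3 orders of magnitude. At least three independent experiments.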

[4] = target: T4, Adenosine receptor A3 (Homo sapiens) (UniProt P0DMS8); assay: Displacement of [3H]PSB11 from recombinant human adenosine A3 receptor expressed in CHO cells at 1 uM relative to control; type: cell-based
T4 sequence (whole entry): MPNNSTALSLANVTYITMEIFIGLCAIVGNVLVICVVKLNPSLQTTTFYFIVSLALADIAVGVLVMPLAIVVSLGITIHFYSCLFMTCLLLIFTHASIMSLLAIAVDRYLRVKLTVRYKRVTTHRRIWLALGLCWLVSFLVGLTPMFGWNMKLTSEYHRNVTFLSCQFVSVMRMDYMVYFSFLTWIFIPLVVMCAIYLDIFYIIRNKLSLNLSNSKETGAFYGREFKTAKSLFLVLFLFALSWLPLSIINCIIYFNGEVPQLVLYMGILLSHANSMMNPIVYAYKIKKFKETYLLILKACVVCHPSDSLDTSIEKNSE
Outline: (§1)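 Purchased membranes of CHO cells expressing human A1 ([3H]CCPA) or human A3 ([3H]PSB-11). A single high compound concentration is screened first; for potent compounds, full inhibition curves spanning 3 orders of magnitude. At least three independent experiments.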

[5] = target: T5, Amine oxidase [flavin-containing] A (Homo sapiens, UniProt P21397); assay: Inhibition of recombinant human MAOA expressed in baculovirus infected BTI insect cells using p-tyramine as substrate preincubated for 30 mins followed by substrate addition and measured over 45 mins by horseradish peroxidase-Amplex Red-coupled fluorometric assay
T5 sequence (P21397 whole entry): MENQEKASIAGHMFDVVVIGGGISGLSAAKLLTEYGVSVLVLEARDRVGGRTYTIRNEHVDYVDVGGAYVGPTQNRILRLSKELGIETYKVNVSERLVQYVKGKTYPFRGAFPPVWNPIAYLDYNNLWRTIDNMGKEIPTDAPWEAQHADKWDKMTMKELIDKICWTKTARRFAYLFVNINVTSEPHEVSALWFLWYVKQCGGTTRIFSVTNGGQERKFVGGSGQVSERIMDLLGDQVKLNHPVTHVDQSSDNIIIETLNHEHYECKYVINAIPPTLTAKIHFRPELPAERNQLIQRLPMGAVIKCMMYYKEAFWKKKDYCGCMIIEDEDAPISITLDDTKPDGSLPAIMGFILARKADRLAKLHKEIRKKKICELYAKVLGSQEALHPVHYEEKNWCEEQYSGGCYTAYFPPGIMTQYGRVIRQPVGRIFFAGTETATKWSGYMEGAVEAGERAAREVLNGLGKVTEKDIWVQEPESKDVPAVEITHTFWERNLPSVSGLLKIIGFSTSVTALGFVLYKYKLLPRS
Outline: (§2)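 Human recombinant MAO-A or MAO-B enzyme. Activity detected fluorometrically with the Amplex Red monoamine oxidase assay.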

[6] = target: T6, Adenosine receptor A1 (Homo sapiens) (UniProt P30542); assay: Displacement of [3H]CCPA from recombinant human adenosine A1 receptor expressed in CHO cells at 1 uM relative to control; type: cell-based; outline: as §1
T6 sequence (whole entry): T1 sequence (P30542 whole entry)

[7] = target: T5, Amine oxidase [flavin-containing] A; assay: Inhibition of recombinant human MAOA expressed in baculovirus infected BTI insect cells at 1 to 100 uM using p-tyramine as substrate preincubated for 30 mins followed by substrate addition and measured over 45 mins by horseradish peroxidase-Amplex Red-coupled fluorometric assay relative to control; details: 0.75 h; outline: as §2
[8] = target: T7, Adenosine receptor A3 (Homo sapiens, UniProt P0DMS8); assay: Displacement of [3H]PSB11 from recombinant human adenosine A3 receptor expressed in CHO cells; type: cell-based
T7 sequence (P0DMS8 whole entry): T4 sequence (whole entry)

[9] = target: T8, Amine oxidase [flavin-containing] B (Homo sapiens, UniProt P27338); assay: Inhibition of recombinant human MAOB expressed in baculovirus infected BTI insect cells using p-tyramine as substrate preincubated for 30 mins followed by substrate addition and measured over 45 mins by horseradish peroxidase-Amplex Red-coupled fluorometric assay; outline: as §2
T8 sequence (P27338 whole entry): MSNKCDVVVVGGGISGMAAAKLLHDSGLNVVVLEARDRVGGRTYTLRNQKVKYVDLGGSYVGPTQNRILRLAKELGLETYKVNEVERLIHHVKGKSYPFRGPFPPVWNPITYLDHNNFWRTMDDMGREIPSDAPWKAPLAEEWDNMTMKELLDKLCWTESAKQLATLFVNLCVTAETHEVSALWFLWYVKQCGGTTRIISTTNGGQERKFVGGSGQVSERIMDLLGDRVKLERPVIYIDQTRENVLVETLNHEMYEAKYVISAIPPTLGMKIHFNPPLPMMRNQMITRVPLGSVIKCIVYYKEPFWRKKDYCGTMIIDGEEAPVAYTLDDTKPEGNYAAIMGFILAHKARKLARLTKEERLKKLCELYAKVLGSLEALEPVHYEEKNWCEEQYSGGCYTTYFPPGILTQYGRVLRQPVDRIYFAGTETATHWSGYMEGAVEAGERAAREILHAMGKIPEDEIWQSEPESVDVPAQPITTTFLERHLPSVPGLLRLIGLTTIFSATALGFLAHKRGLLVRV

[10] = target: Adenosine receptor A2a (Homo sapiens, UniProt P29274); assay: Displacement of [3H]MSX2 from recombinant human adenosine A2a receptor expressed in HEK293 cells; type: cell-based
Sequence of Adenosine receptor A2a (P29274 whole entry): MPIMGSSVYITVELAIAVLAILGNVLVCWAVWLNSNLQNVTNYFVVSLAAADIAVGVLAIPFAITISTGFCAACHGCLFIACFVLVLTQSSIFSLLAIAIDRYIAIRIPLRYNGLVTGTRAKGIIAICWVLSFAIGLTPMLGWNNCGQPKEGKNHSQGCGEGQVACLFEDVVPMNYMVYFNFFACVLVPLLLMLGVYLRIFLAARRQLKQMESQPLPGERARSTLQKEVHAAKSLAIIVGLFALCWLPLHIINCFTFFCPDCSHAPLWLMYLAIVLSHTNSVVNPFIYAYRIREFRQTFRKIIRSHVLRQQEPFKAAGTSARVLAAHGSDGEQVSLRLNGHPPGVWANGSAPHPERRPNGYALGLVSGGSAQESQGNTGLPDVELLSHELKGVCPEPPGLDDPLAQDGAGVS

[11] = target: T9, Adenosine receptor A1 (Rattus norvegicus, UniProt P25099); assay: Displacement of [3H]CCPA from adenosine A1 receptor in rat brain cortical membranes; type: cell membranes
T9 sequence (P25099 whole entry): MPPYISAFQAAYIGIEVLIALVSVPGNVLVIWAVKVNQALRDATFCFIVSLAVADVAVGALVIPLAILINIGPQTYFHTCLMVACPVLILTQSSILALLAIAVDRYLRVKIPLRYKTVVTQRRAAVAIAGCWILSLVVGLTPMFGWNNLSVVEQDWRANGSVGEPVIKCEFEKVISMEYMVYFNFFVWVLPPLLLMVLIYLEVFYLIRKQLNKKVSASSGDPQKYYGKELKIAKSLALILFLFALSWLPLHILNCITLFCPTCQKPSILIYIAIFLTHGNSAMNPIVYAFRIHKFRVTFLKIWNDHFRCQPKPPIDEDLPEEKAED

[12] = target: T8, Amine oxidase [flavin-containing] B; assay: Inhibition of recombinant human MAOB expressed in baculovirus infected BTI insect cells at 1 to 100 uM using p-tyramine as substrate preincubated for 30 mins followed by substrate addition and measured over 45 mins by horseradish peroxidase-Amplex Red-coupled fluorometric assay relative to control; details: 0.75 h; outline: as §2

Cn1c(=O)c2c(nc3n2CCCCN3Cc2ccccc2Br)n(C)c1=O
Ki [1]: > 1000 nM
Ki [2]: > 1000 nM
inhibition [3]: 43%
inhibition [4]: 42%
IC50 [5]: > 1000 nM
inhibition [6]: 21%
inhibition (INH) [7]: 3%
Ki [8]: > 1000 nM
IC50 [9]: 275 nM
Ki [10]: 767 nM

Cn1c(=O)c2c(nc3n2CCCCN3Cc2ccc(Cl)cc2)n(C)c1=O
Ki [1]: > 1000 nM
Ki [2]: > 1000 nM
inhibition [3]: 13%
inhibition [4]: 10%
IC50 [5]: > 1000 nM
inhibition [6]: 13%
inhibition (INH) [7]: 6%
Ki [8]: > 1000 nM
IC50 [9]: 364 nM
Ki [10]: > 1000 nM

Cn1c(=O)c2c(nc3n2CCCN3Cc2cccs2)n(C)c1=O
Ki [11]: 2650 nM
Ki [2]: > 1000 nM
inhibition (INH) [12]: 20%
Ki [8]: > 1000 nM
IC50 [9]: > 1000 nM
Ki [10]: 2020 nM

Cn1c(=O)c2c(nc3n2CCCCN3Cc2ccc(F)c(Br)c2)n(C)c1=O
Ki [1]: > 1000 nM
Ki [2]: > 1000 nM
inhibition [3]: 43%
inhibition [4]: 20%
IC50 [5]: > 1000 nM
inhibition [6]: 23%
inhibition (INH) [7]: -6%
Ki [8]: > 1000 nM
IC50 [9]: 171 nM
Ki [10]: > 1000 nM

Cn1c(=O)c2c(nc3n2CCCN3Cc2cc(F)c(F)c(F)c2)n(C)c1=O
Ki [11]: > 1000 nM
Ki [2]: > 1000 nM
inhibition (INH) [12]: 24%
Ki [8]: > 1000 nM
IC50 [9]: > 1000 nM
Ki [10]: > 1000 nM

Cn1c(=O)c2c(nc3n2CCCN3CCc2ccncc2)n(C)c1=O
Ki [11]: > 1000 nM
Ki [2]: > 1000 nM
inhibition (INH) [12]: 4%
Ki [8]: > 1000 nM
IC50 [9]: > 1000 nM
Ki [10]: > 1000 nM

Cn1c(=O)c2c(nc3n2CCCN3CCc2cccnc2)n(C)c1=O
Ki [11]: > 1000 nM
Ki [2]: > 1000 nM
inhibition (INH) [12]: 1%
Ki [8]: > 1000 nM
IC50 [9]: > 1000 nM
Ki [10]: 3040 nM

Cn1c(=O)c2c(nc3n2CCCCN3Cc2ccc(Cl)cc2Cl)n(C)c1=O
Ki [1]: > 1000 nM
Ki [2]: > 1000 nM
inhibition [3]: 5%
inhibition [4]: 31%
IC50 [5]: > 1000 nM
inhibition [6]: 16%
inhibition (INH) [7]: -2%
Ki [8]: > 1000 nM
IC50 [9]: 282 nM
Ki [10]: 1580 nM

Cn1c(=O)c2c(nc3n2CCCCN3Cc2ccccc2Cl)n(C)c1=O
Ki [1]: > 1000 nM
Ki [2]: > 1000 nM
inhibition [3]: 41%
inhibition [4]: 15%
IC50 [5]: > 1000 nM
inhibition [6]: 10%
inhibition (INH) [7]: 4%
Ki [8]: > 1000 nM
IC50 [9]: 343 nM
Ki [10]: 881 nM

COc1ccccc1CN1CCn2c1nc1c2c(=O)n(C)c(=O)n1C
Ki [1]: > 1000 nM
Ki [2]: > 1000 nM
inhibition [3]: 3%
inhibition [4]: 15%
IC50 [5]: > 1000 nM
inhibition [6]: 30%
inhibition (INH) [7]: 7%
Ki [8]: > 1000 nM
IC50 [9]: 111000 nM
Ki [10]: 784 nM

Cn1c(=O)c2c(nc3n2CCN3Cc2ccccc2Br)n(C)c1=O
Ki [1]: > 1000 nM
Ki [2]: > 1000 nM
inhibition [3]: 21%
inhibition [4]: 37%
IC50 [5]: > 1000 nM
inhibition [6]: 24%
inhibition (INH) [7]: 13%
Ki [8]: > 1000 nM
IC50 [9]: 991 nM
Ki [10]: 887 nM

COc1ccccc1CN1CCCCn2c1nc1c2c(=O)n(C)c(=O)n1C
Ki [1]: > 1000 nM
Ki [2]: > 1000 nM
inhibition [3]: 16%
inhibition [4]: 19%
IC50 [5]: > 1000 nM
inhibition [6]: 13%
inhibition (INH) [7]: 2%
Ki [8]: > 1000 nM
IC50 [9]: 1920 nM
Ki [10]: 959 nM
